A1 apoptosis 2: blocks A1, raising caspase activity; caspase activation, % (no concentration beside the values); 24,000 tested, under 10 active; MEF A1-2A-BIM cells, caspase-Glo luminescence, 3 h; percent of clofoctol response, DMSO zero; in the data active means caspase activation above about 5.9%
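system = A1-2A-BIM-expressing MEF cells | quantity = 2500 MEF cells/well | dosing = 50 nL compound per well, pinned | schedule = overnight cell settling, then 3 h compound exposure, 37 °C | signal = luminescence from DEVD-luciferin Caspase-Glo reagent, 1:1 in 50 mM HEPES, 1 h RT | read-out = Caspase-3/7 activation, seen as rise in luminescence signal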
T cruzi intra: blocks T. cruzi growth inside host cells | intracellular Trypanosoma cruzi in host cells, plate reader | activity score (inhibition), % at 5.01 µM | 4.9% of 22,000 active | AID 651903; in the data active means activity score above about 55%;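 further: parasites and compound incubated about four days before reading; 0% = median of neutral control wells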
INS-1E ATP HTS: INS-1E beta cell protection from cytokine death. INS-1E cytokine-induced death, ATP luminescence, 48 h; normalised: neutral wells 0, positive control 100. protection from cytokine-induced ATP loss, % at 10 µM. 0.1% of 20,000 active. AID 488910;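 active means mean replicate protection from cytokine-induced ATP loss at least 50% and at least 75% of replicates each reaching 50%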
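assay system = INS-1E rat insulinoma cells | amount = 8000 cells per well | medium = phenol-red-free RPMI with 5% fetal bovine serum | doses = one compound concentration, pin transfer | timing = 48 h cytokine plus compound treatment, 10 min reagent incubation | also added = IL-1β, TNF-α and IFN-γ cytokine mix | signal = CellTiter-Glo luminescence measuring cellular ATP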
The depositor's hits bear a star; ? = inconclusive; nt = no result given. This is one part of a sample in which hits are shown more often than they occur.

SMILES	A1 apoptosis 2	T cruzi intra	INS-1E ATP HTS
Cc1ccc(S(=O)(=O)N(C)C[C@@H]2Oc3ccc(NC(=O)Cc4cn(C)c5ccccc45)cc3C(=O)N([C@H](C)CO)C[C@H]2C)cc1	nt	5	-7
O=C(N/N=C/c1ccc(O)c(O)c1O)c1ccccc1O	-5	57*	-19
COc1ccc(S(=O)(=O)Nc2ccc3c(c2)CC(=O)N([C@@H](C)CO)C[C@H](C)[C@@H](CN(C)Cc2ccc(C(F)(F)F)cc2)O3)cc1	0	83*	-13
C[C@@H]1CN([C@@H](C)CO)C(=O)Cc2cc(NC(=O)Nc3ccc(C(F)(F)F)cc3)ccc2O[C@H]1CN(C)Cc1ccc(-c2ccccc2)cc1	0	nt	nt
C[C@@H]1CN([C@H](C)CO)C(=O)c2cc(NC(=O)c3ccccc3)ccc2O[C@@H](C)CCCCO[C@H]1CN(C)Cc1ccc(C(F)(F)F)cc1	0	nt	nt
C[C@@H]1CN([C@H](C)CO)C(=O)Cc2cc(NC(=O)Cc3cn(C)c4ccccc34)ccc2O[C@@H]1CN(C)Cc1ccccc1	nt	52	-21
C[C@@H]1CN([C@@H](C)CO)C(=O)Cc2cc(NS(=O)(=O)c3ccc(F)cc3)ccc2O[C@@H]1CN(C)Cc1ccc(Oc2ccccc2)cc1	nt	75*	-25
C[C@H](CO)N1C[C@H](C)[C@H](CN(C)Cc2ccc(Cl)c(Cl)c2)Oc2c(NC(=O)c3ccc(-c4nccs4)cc3)cccc2C1=O	nt	60*	-41
COc1ccc(NC(=O)Nc2ccc3c(c2)CC(=O)N([C@H](C)CO)C[C@@H](C)[C@@H](CN(C)Cc2ccc(-c4ccccc4)cc2)O3)cc1	nt	72*	-10
C[C@@H]1CN([C@H](C)CO)C(=O)c2cccc(NC(=O)c3ccc(-c4nccs4)cc3)c2O[C@H]1CN(C)Cc1ccc(Oc2ccccc2)cc1	0	81*	-22
C[C@@H]1CN([C@@H](C)CO)C(=O)c2cc(NS(=O)(=O)c3ccc(Cl)cc3)ccc2O[C@H]1CN(C)Cc1ccc(Cl)c(Cl)c1	1	58*	-8
COc1ccc(S(=O)(=O)N(C)C[C@H]2Oc3c(NC(=O)Nc4ccc(C(F)(F)F)cc4)cccc3C(=O)N([C@@H](C)CO)C[C@H]2C)cc1	0	67*	-102
CC(C)NC(=O)Nc1ccc2c(c1)C(=O)N([C@@H](C)CO)C[C@@H](C)[C@H](CN(C)Cc1ccncc1)OCCCC[C@H](C)O2	-1	nt	nt
COc1ccc(NC(=O)Nc2ccc3c(c2)C(=O)N([C@H](C)CO)C[C@H](C)[C@H](CN(C)C(=O)Nc2ccc(C(F)(F)F)cc2)OCCCC[C@@H](C)O3)cc1	-1	55	2
Cc1c(NC(=O)/C(C#N)=C/c2ccc(Cl)cc2)c(=O)n(-c2ccccc2)n1C	1	nt	nt
C[C@H]1CN([C@@H](C)CO)C(=O)Cc2cc(NC(=O)Nc3cccc4ccccc34)ccc2O[C@@H]1CN(C)CC1CC1	0	-10	15
C[C@H](CO)N1C[C@H](C)[C@H](CN(C)S(C)(=O)=O)Oc2c(NC(=O)C3CC3)cccc2C1=O	nt	-10	10
C[C@H](CO)N1C[C@H](C)[C@H](CN(C)Cc2ccc(C(F)(F)F)cc2)Oc2ccc(NC(=O)Nc3ccc(C(F)(F)F)cc3)cc2CC1=O	6.6*	72*	-69
O=C(NO)c1cccc(C(=O)N/N=C/c2cccc(O)c2O)c1	-6	1	-27
Cc1noc(C)c1S(=O)(=O)N(C)C[C@@H]1Oc2ccc(NS(=O)(=O)c3ccc(F)cc3)cc2CC(=O)N([C@@H](C)CO)C[C@@H]1C	0	-11	-3
C[C@H]1CN([C@@H](C)CO)C(=O)c2cccc(NC(=O)c3ccc(-c4nccs4)cc3)c2O[C@@H]1CN(C)Cc1ccc(Oc2ccccc2)cc1	0	31	5
Cc1noc(C)c1S(=O)(=O)Nc1ccc2c(c1)CC(=O)N([C@@H](C)CO)C[C@@H](C)[C@@H](CN(C)Cc1ccc(Oc3ccccc3)cc1)O2	1	60*	-15
COc1ccc(CN(C)C[C@@H]2Oc3ccc(NS(=O)(=O)c4ccc(OC)cc4)cc3CC(=O)N([C@@H](C)CO)C[C@H]2C)cc1	-1	nt	nt
C[C@H](CO)N1C[C@H](C)[C@H](CN(C)Cc2ccc(Cl)c(Cl)c2)Oc2ccc(NC(=O)Nc3ccc(F)cc3)cc2CC1=O	nt	?	-15
C[C@H]1CN([C@@H](C)CO)C(=O)Cc2cc(NC(=O)Cc3cn(C)c4ccccc34)ccc2O[C@@H]1CN(C)S(=O)(=O)c1ccccc1	nt	-10	6
SMILES	A1 apoptosis 2	T cruzi intra	INS-1E ATP HTS
COCCCNC(=O)[C@]1(Cc2ccccc2N=[N+]=[N-])N=C(c2ccc(OCCCO)cc2)O[C@@H]1c1ccccc1N=[N+]=[N-]	1	nt	nt
C[C@@H]1CN([C@@H](C)CO)C(=O)c2cc(NC(=O)Nc3ccc(C(F)(F)F)cc3)ccc2O[C@H]1CN(C)Cc1ccc(C(=O)Nc2ccccc2N)cc1	nt	39	2
C[C@@H]1CN([C@H](C)CO)C(=O)Cc2cc(NS(=O)(=O)c3cccs3)ccc2O[C@@H]1CN(C)Cc1ccc(-c2ccccc2)cc1	nt	44	-14
C[C@H]1CN([C@@H](C)CO)C(=O)c2cccc(NC(=O)c3nc4ccccc4s3)c2O[C@H]1CN(C)S(=O)(=O)c1ccc(Cl)cc1	0	36	2
C[C@@H]1CN([C@@H](C)CO)C(=O)c2cccc(NC(=O)C3CCCCC3)c2O[C@H]1CN(C)Cc1ccc(C(F)(F)F)cc1	-1	75*	-27
C[C@@H]1CN([C@H](C)CO)C(=O)Cc2cc(NS(C)(=O)=O)ccc2O[C@@H]1CN(C)Cc1ccc(Cl)c(Cl)c1	nt	28	-13
C[C@@H]1CN([C@H](C)CO)C(=O)c2cc(NC(=O)C3CCCCC3)ccc2O[C@@H](C)CCCCO[C@H]1CN(C)C(=O)Cc1ccccc1	2	nt	nt
COc1ccc(CN(C)C[C@@H]2Oc3c(NC(=O)Nc4ccc(OC)cc4)cccc3C(=O)N([C@@H](C)CO)C[C@@H]2C)cc1	1	-13	-10
C[C@@H]1CN([C@@H](C)CO)C(=O)Cc2cc(NS(=O)(=O)c3ccccc3)ccc2O[C@H]1CN(C)S(=O)(=O)c1cccs1	0	nt	nt
C[C@H](CO)N1C[C@H](C)[C@H](CN(C)Cc2ccc3c(c2)OCO3)Oc2ccc(NC(=O)Nc3ccc(C(F)(F)F)cc3)cc2C1=O	nt	-29	-1
C[C@H]1CN([C@@H](C)CO)C(=O)Cc2cc(NC(=O)Nc3ccc(C(F)(F)F)cc3)ccc2O[C@@H]1CN(C)Cc1ccc2c(c1)OCO2	nt	18	-7
COc1ccc(S(=O)(=O)Nc2ccc3c(c2)CC(=O)N([C@H](C)CO)C[C@H](C)[C@@H](CN(C)Cc2ccc(-c4ccccc4)cc2)O3)cc1	-1	nt	nt
C[C@H](CO)N1C[C@H](C)[C@@H](CN(C)S(=O)(=O)c2ccc(Cl)cc2)Oc2c(NC(=O)c3nc4ccccc4s3)cccc2C1=O	-1	66*	-6
